# High-throughput results (PubChem)
# TRPML3 ag = human TRPML3 channel agonists, primary screen, cell-based, HEK293 TRPML3-YFP, Fluo-8 calcium fluorescence, 3 µM; actives 0.29% (n = 220,000); activation, % at 3 µM; AID 1448, 2008; Mucolipin-3 (Homo sapiens), Q8TDD5; 100% = the carbachol control signal;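 active means activation above its plate's cutoff, the mean activation of the plate's test wells plus 3 SD, cut at about 12% in these data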
#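 Material: TRPML3-YFP stable HEK293 cells | Dosing: One concentration, 3 µM nominal, 0.3% DMSO | Timing: 125 s total fluorescence read per well | Technique: Fluo-8 calcium dye fluorescence, ex 470-495, em 515-575 nm | Measure: Percent activation from peak-to-basal fluorescence ratio, scaled between DMSO and carbachol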
# TAAR1 antagonist = human TAAR1 antagonists, primary screen, Fluo-8 calcium fluorescence, CHO RD-HGA16 cells | inhibition, % at 3 µM | antagonist | actives 1.5% (n = 360,000) | Trace amine-associated receptor 1 (Homo sapiens), Q96RJ0;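 active means inhibition above a per-plate cutoff, the mean inhibition of test compounds on that plate plus 3 SD, cut at about 49% in these data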
# Target sequence (Q96RJ0 whole entry, looked up): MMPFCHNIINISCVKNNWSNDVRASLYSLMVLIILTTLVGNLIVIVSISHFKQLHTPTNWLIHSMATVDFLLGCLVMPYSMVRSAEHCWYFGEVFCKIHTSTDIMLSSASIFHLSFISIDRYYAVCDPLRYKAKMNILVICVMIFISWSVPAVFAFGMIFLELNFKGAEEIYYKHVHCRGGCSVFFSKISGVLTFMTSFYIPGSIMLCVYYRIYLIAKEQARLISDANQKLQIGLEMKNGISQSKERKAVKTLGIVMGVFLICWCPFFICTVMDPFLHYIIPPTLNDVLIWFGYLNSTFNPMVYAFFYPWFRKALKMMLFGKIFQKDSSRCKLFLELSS
#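 Test system: RD-HGA16 CHO cells with stable hTAAR1 and Gα16 / Probe or stimulus: EC80 β-phenethylamine stimulus / Times: seeding 17-24 h prior, 75-min 37 °C, 30-min RT dye loading / Detection: Fluo-8 calcium-sensitive fluorescence / Read-out basis: % inhibition scaled between DMSO and EC80 PEA controls / Repeats: singlicate, one well per test compound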
# TRPN1 ag = zebrafish TRPN1 channel agonists, primary screen, cell-based, HEK293, calcium fluorescence. transient receptor potential cation channel N1 (TRPN1/NompC), Danio rerio. HEK293 zebrafish TRPN1-YFP, Fluo-8 calcium fluorescence; 100% = response to 87 µM carbachol. activation, % at 3 µM. actives 0.18% (n = 220,000). AID 1424, 2008;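 active means activation above its plate's cutoff, the mean activation of test wells on that plate plus 3 SD, cut at about 19% in these data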
#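 System: zebrafish TRPN1-YFP in HEK293 cells / Dosing: 3 µM single point / Timing: dye loading 1 h at 37 °C, then 30 min room temperature / Signal: Fluo-8 calcium fluorescence, excitation 470-495 nm, emission 515-575 nm / Read-out basis: percent activation from peak over basal fluorescence ratio, control-normalized / Control set: high carbachol 87 µM, low DMSO alone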
# LANA-H2A inh = blockers of LANA interaction with H2A/H2B – biochemical, FP readout, HTS, primary screen | cell-free LANA-H2A/H2B peptide, fluorescence polarization | AID 2629, 2010 | actives 0.6% (n = 320,000) | inhibition, % (concentration not given with the values); in the data active means inhibition mostly above about 10%, no sharp cut-off; inactive means mostly below about 6.7%
# TAAR1 ag = human TAAR1 agonists, primary screen, Fluo-8 calcium fluorescence, CHO RD-HGA16 cells. actives 0.99% (n = 360,000). activation, % at 3 µM. AID 624467, 2012. Trace amine-associated receptor 1 (Homo sapiens), Q96RJ0. vehicle wells 0%, saturating PEA agonist 100%;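 active means activation above the mean activation of all test compounds in the run plus 3 SD, cut at about 38% in these data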
#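 Assay system: CHO-derived RD-HGA16 cells with stable Gα16 and human TAAR1; timing: 17-24 h seeding, 75 min 37 °C dye, 30 min RT; read-out: % activation from peak over basal fluorescence ratio, DMSO-to-PEA scaled; measured by: kinetic Fluo-8 calcium fluorescence; benchmarks: low control DMSO, high control PEA (EC100); doses: 3 µM single concentration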
# GPR7 antagonist = GPR7 receptor antagonists, primary screen, cell-based, fluorescence, single concentration; GPR7-expressing cells, fluorescence antagonist assay; inhibition, % at 4.4 µM; actives 1.1% (n = 290,000); AID 1861, 2009; in the data active means inhibition above about 16%, passing the limit was not always enough;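 further: cells stimulated with the agonist NPW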
# Target sequence (P48145 whole entry, looked up): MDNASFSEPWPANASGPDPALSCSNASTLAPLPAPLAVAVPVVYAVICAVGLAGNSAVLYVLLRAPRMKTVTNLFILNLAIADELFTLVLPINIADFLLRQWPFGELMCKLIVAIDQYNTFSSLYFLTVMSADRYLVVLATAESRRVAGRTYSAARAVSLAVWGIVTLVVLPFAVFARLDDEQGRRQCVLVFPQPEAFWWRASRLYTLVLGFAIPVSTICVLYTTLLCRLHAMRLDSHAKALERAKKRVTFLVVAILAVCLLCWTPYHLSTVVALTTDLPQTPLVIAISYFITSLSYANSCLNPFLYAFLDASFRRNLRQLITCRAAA
# Numbers stand for hits; n = inactive; x = no result given; + = active, no number; ! = repeats disagree. Compounds with a hit are over-represented: about 3.4% of the library has one in this group of screens.
SMILES,TRPML3 ag,TAAR1 antagonist,TRPN1 ag,LANA-H2A inh,TAAR1 ag,GPR7 antagonist
CC(=O)Nc1ccc(Nc2nc(-c3cc4ccccc4oc3=O)cs2)cc1,x,55,x,n,n,n
C=CCNC(=O)c1sc(=S)n(-c2ccc(C(=O)OCC)cc2)c1N,n,n,n,40,n,n
O=C(NC12CC3CC(CC(C3)C1)C2)c1c(Cl)cccc1Cl,x,n,x,n,n,n
Oc1cccc(Nc2c3ccccc3nc3ccccc23)c1,x,n,x,n,n,n
FC(F)(F)c1ccccc1Cc1c(-c2cccc(Cl)c2)nc2c3ccccc3ccn12,x,n,x,x,n,x
N#CC(c1ccc(F)cc1)c1ccc(C(=O)c2ccc(F)cc2)cc1 (stereo not given),n,56,n,n,n,n
COc1ccc(C(N)c2csc(Nc3cc(Oc4ccccc4)ncn3)n2)cc1 (stereo not given),x,n,x,x,38,x
O=c1[nH]c(-c2ccccc2)cn1C1CCN(Cc2ccc(-c3nc4ccc(Br)cc4nc3-c3ccccc3)cc2)CC1,x,n,x,x,n,x
CCOc1cc(CNCCCN2CCOCC2)cc(Br)c1OCc1ccccc1Cl,n,n,n,n,n,39
O=C(COC(=O)c1ccccc1C(F)(F)F)NC(=O)NCc1ccco1,x,n,x,n,n,x
COc1cccc(C(=O)N2CCC(C(=O)NCc3ccco3)CC2)c1,x,n,x,n,n,n
COc1cccc(CNC(=O)c2cccc(S(=O)(=O)N3CCN(Cc4ccccc4)CC3)c2)c1,x,n,x,x,n,x
CCc1cc(C(=O)N2CCN(S(=O)(=O)c3ccccc3F)CC2)sc1C,x,n,x,+,n,x
CC(C)(C)c1cc(C(=O)NN)n(Cc2ccc(F)cc2)n1,n,n,n,n,n,n
Oc1[nH]c2ccccc2c1N=Nc1ccccc1,n,n,n,16,n,n
c1ccc(COc2cncc(-c3cccnc3)c2)cc1,x,n,x,n,n,x
COc1cc(/C=C/C(=O)OC(C)C(=O)Nc2c(C)n(C)n(-c3ccccc3)c2=O)ccc1O (stereo not given),x,n,x,119,n,x
Cc1ccc2oc(=O)c(/C=C(\O)C(C)(C)C)nc2c1,n,n,n,n,n,n
CCOC(=O)C1CCCN(c2c(NCCN(C)Cc3ccccc3)c(=O)c2=O)C1 (stereo not given),n,n,n,n,n,n
CCOc1ccc(-c2c[n+]3c(n2-c2ccccc2)CCCCC3)cc1,n,n,n,n,n,25
C=CCN1C(=O)/C(=C\C=C2\N(C)c3ccccc3C2(C)C)SC1=S,n,n,n,n,n,n
Cc1cc2ncn(-c3nnnn3-c3ccccc3)c2cc1C,n,n,n,n,n,18.7
O=C(Nc1ccc(N2CCOCC2)c(Cl)c1)c1ccc(-n2cnnc2)cc1,x,n,x,n,n,n
CN1CCc2c(sc(NC(=O)c3ccc(S(=O)(=O)N4CCc5ccccc54)cc3)c2C(N)=O)C1,n,50,n,n,n,n
CN(c1cccc(Cl)c1)S(=O)(=O)c1cccc(C(=O)NCc2ccncc2)c1,x,n,x,53,n,x
SMILES,TRPML3 ag,TAAR1 antagonist,TRPN1 ag,LANA-H2A inh,TAAR1 ag,GPR7 antagonist
COc1cc(C)nc(-c2csc(C)n2)n1,n,n,n,20.3,n,n
Cn1nc(C(C)(C)C)cc1C(=O)N1CCCCC1c1cc(C(=O)Nc2ccccc2Cl)no1 (stereo not given),x,n,x,x,n,x
O=C(CNC(=O)c1ccc2c(c1)OCO2)N/N=C(Br)/C=C/c1ccccc1,n,n,n,n,41,n
CCCn1nc(-c2ccccc2)c2nc3ccccc3nc21,n,n,n,n,n,n
Cc1cc(C)c(OCC(=O)NCCCn2nc(C)cc2C)c(C)c1,x,n,x,n,n,x
O=c1cc(CN2CCN(S(=O)(=O)c3ccccc3)CC2)nc2sccn12,n,n,n,n,n,n
CCOC(=O)N1CCN(CC(O)COC2CC(C)CCC2C(C)C)CC1 (stereo not given),n,n,n,n,n,n
CCOc1ccc(CCNC(=O)C2CC(=O)N(c3ccc4c(c3)OCCO4)C2)cc1OCC (stereo not given),x,n,x,n,n,x
N#Cc1ccc(OCC(=O)N2CCN(c3ccc(C(F)(F)F)cn3)CC2)cc1,x,n,x,n,n,x
CCN(CC)CCNc1oc(-c2ccccc2)nc1S(=O)(=O)c1ccccc1,x,n,x,n,n,x
CC1(C)Cc2c(cnn2-c2ccc(F)cc2)C(NC(=O)Cn2cncn2)C1 (stereo not given),x,n,x,51,n,n
COc1ccc(CC(=O)Nc2ccc(F)c(F)c2F)cc1S(=O)(=O)N1CCOCC1,x,n,x,140,n,x
Cc1ccc(N(C)S(=O)(=O)c2ccc3c(c2)CC(C)N3C(=O)C2CC2)cc1 (stereo not given),x,49,x,n,n,n
Cc1ccc(-n2nc3c(c2NC(=O)c2ccc(F)c(F)c2)CS(=O)(=O)C3)cc1,x,n,x,109,n,n
COC(=O)CCCC1=CC2=C(c3ccccc3)C(=O)C(C)(OC(=O)C3CCCC3)C(=O)C2=CN1C1CC1 (stereo not given),x,n,x,59,n,x
C#Cc1ccccc1OCCCN1CCC(C(O)(c2ccccc2)c2ccccc2)CC1,x,51,x,x,40,x
COCCCNc1c2c3c(cccc3[nH]c1=O)C(=O)c1ccccc1-2,105,79,203,123,218,n
COc1ccc(Cn2cc(CN3CC(N(C)C)CS3(=O)=O)nn2)cc1 (stereo not given),x,n,x,x,n,x
COc1ccc(NC(=O)C2=CC(c3ccc(C)cc3)=NS(=O)(=O)N2C)cc1OC,x,n,x,n,n,n
CCC(c1nc2ccccc2[nH]1)n1c(C)nc2ccccc21 (stereo not given),x,n,x,x,n,x
